Assay outcomes as filed in PubChem BioAssay.
GAA850 FXN act: frataxin GAA850 promoter activation. HEK293 lucGAA850 FXN promoter luciferase reporter, 24 h; percent of 10 µM SAHA response. 360,000 compounds, 0.56% hits. AID 540364. activation, % at 6 µM;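 active means activation above the average of all compounds screened plus 3 SD, cutoff fixed separately per campaign, cut at about 7.5% in these data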;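 further: 0% = DMSO wells and 100% = 10 µM SAHA wells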
CHOP UPR activ: apoptotic UPR (CHOP) activation | CHO-CHOP luciferase reporter, luminescence; percent of tunicamycin response over DMSO baseline | AID 449763 | 330,000 compounds, 0.34% hits | activation, % at 10 µM;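 active means at 10 µM dose, activation of 40% or more, normalized to positive control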;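 further: 100% = tunicamycin at 10 µg/mL and 0% = DMSO alone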
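Test system: CHO-CHOP cells, stable luciferase reporter of PERK-eIF2a-CHOP signalling | Quantity: 500 CHO-CHOP cells per well | Buffer or medium: F12 plus 10% serum | Compound dosing: 10 µM single point, 0.5% DMSO | Schedule: 6 h compound treatment, 37 °C | Signal: Luciferase luminescence | Control set: Tunicamycin high control, DMSO low control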
XBP1 UPR activ: activators of adaptive arm of unfolded protein response (XBP1); 330,000 compounds, 0.33% hits; CHO-XBP1 luciferase reporter, IRE1-XBP1 UPR activation, luminescence; percent of tunicamycin response, DMSO as zero; AID 463104; activation, % at 20 µM;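 active means versus positive control, 20 µM dose yields 30% or more activation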;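 further: 100% = tunicamycin at 10 µg/mL and 0% = DMSO only wells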
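Material: CHO cell line with stable XBP1 luciferase reporter; schedule: 16-18 h cell attachment at 37 °C, then 6 h compound exposure; signal: glow luminescence from Steady-Glo reagent; medium: serum-containing F12 medium, 10% FBS; benchmarks: tunicamycin 10 µg/mL and vehicle-only wells; read-out: percent activation relative to tunicamycin reference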
CHOP inh: inhibitors of CHOP induction in ER stress response | 220,000 compounds, 3.8% hits | AID 2732 | inhibition, % at 10 µM | CHO-K1 CHOP-promoter luciferase, tunicamycin-induced, 15-18 h;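 active means compounds that reduced the stress-induced luciferase reporter signal by more than about 70% of percent inhibition, limit read from the data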;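 further: 0% = tunicamycin plus vehicle and 100% = wells without tunicamycin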
Starred values were filed as active, the others as inactive; nt = not tested or not shown. This is one part of a sample in which hits are shown more often than they occur.

SMILES | GAA850 FXN act | CHOP UPR activ | XBP1 UPR activ | CHOP inh
CCCc1cc(=O)[nH]c(Nc2ccc(OC)c(Cl)c2)n1 | 1 | -2 | -1 | 78*
CC(C)COC(=O)N1CCCCC1c1cc(C(=O)NCc2ccccc2)no1 (centres undefined) | 0 | nt | nt | nt
CC(C)=CC1C(C(=O)Nc2ccc(Br)cn2)C1(C)C (centres undefined) | 1 | 2 | -4 | 76*
O=C(Nc1ccc(Cl)cc1)c1ccc2sc([C@@H]3O[C@H](CO)[C@@H](O)[C@H]3O)nc2c1 | 2 | nt | nt | nt
NC(=NC(=O)c1ccc(OCC(F)(F)F)nc1)c1ccc(Cl)cc1 | 0 | -2 | -2 | 82*
O=C1OC(c2ccccc2)C2(CCCC2)C(=O)C12CCCC2 (centres undefined) | 3 | -1 | 0 | 57
Oc1ccc(CNc2ccccc2)c2cccnc12 | 0 | 1 | 2 | -99
O=C(COc1ccccc1-c1ccccc1)N/N=C/c1ccncc1 | 0 | -2 | -4 | 35
O=C(Nc1ccc(Cl)cc1)Nc1csc([N+](=O)[O-])c1 | -5 | 14 | 8 | 76*
Cc1nc(N2CCN(C)CC2)c2sc(=S)n(-c3ccccc3)c2n1 | 0 | 1 | 1 | -13
CCOC(=O)c1cnc(SCC(=O)Nc2sc(C)c(C)c2C#N)nc1N | -2 | 2 | 3 | 71*
Cc1cc(C)c(C)c(OCCCOc2cccc3cccnc23)c1 | 1 | 1 | -2 | 81*
Cc1ccc(S(=O)(=O)N(C)Cc2nc(-c3ccc(Br)cc3)no2)cc1 | 0 | -1 | 0 | 83*
Cc1cccc(NC(=O)Cn2c(O)c(N=NC(=O)c3ccncc3)c3ccccc32)c1 | -1 | 1 | -3 | 84*
CCCc1nc2sc3c(=O)n(N)cnc3c2c2c1CCCC2 | 3 | 4 | 6 | 74*
O=C(Nc1ccc(F)cc1)N(CCCN1CCOCC1)Cc1cc2cc3c(cc2[nH]c1=O)OCCO3 | -2 | -3 | -3 | -15
Cc1ccc2c(=O)n3c(nc2c1)C(Cc1ccccc1)NC(=O)c1cc2ccccc2cc1-3 (centres undefined) | -5 | nt | nt | nt
CC(C)n1c(NCc2ccccc2O)nc2ccccc21 | 2 | -1 | 1 | nt
COc1ccc(NC(=O)C2(C)Cc3c(-c4cccc(NC(C)=O)c4)ccnc3O2)cn1 (centres undefined) | -2 | nt | nt | nt
CC(=O)NCCc1cnc[nH]1 | 10* | -1 | -2 | nt
COc1ccc(C(C#N)CC(=O)c2ccc(OCc3ccccc3)c(OC)c2)cc1OC (centres undefined) | 2 | nt | nt | nt
CN1CCN(C(=O)c2ccc(-c3cnn(C)c3)c3ccoc23)CC1 | 1 | nt | nt | nt
COCCNC(=O)C1(C)CCN(C(=O)c2cc(-c3ccccc3)cs2)C1 (centres undefined) | 3 | nt | nt | nt
Cc1ccc(S(=O)(=O)Nc2cccc3ncccc23)cc1 | 1 | 1 | 0 | 5
O=C(CN1CCCN(S(=O)(=O)c2ccc(Br)s2)CC1)Nc1ccc(Cl)cc1 | -1 | -1 | -2 | 72*
SMILES | GAA850 FXN act | CHOP UPR activ | XBP1 UPR activ | CHOP inh
COc1cccc(N2CCN(C(=O)c3[nH]c(C)c(C(C)=O)c3C)CC2)c1 | -4 | 1 | 0 | nt
O=C1c2oc3ccccc3c(=O)c2C(c2cccs2)N1CCCN1CCOCC1 (centres undefined) | 2 | 2 | 9 | 80*
CCn1c(SCc2nc3scc(-c4ccccc4)c3c(=O)[nH]2)nnc1-c1ccc(Cl)cc1 | 1 | -1 | 1 | 93*
COc1ccccc1NS(=O)(=O)c1cc([N+](=O)[O-])ccc1N/N=C/c1c(C)[nH]c2ccccc12 | -2 | 0 | 3 | 84*
Cc1cc(C)cc(CC(=O)N2CCC2(C)C(=O)NS(=O)(=O)c2ccccc2Cl)c1 (centres undefined) | 0 | nt | nt | nt
CC1(C)Cc2c(c(-c3ccco3)nc3sc4c(NCCN5CCOCC5)ncnc4c23)CO1 | 4 | -2 | 15 | 28
CC(=O)c1ccc(NC(=O)COC(=O)c2c3c(nc4ccccc24)/C(=C\c2cccs2)CCC3)cc1 | -1 | 5 | -4 | 77*
CN1OC[C@@H]2CN(C(=O)C(C)(C)C)[C@H](c3cccc(Oc4ccccc4)c3)C[C@@H]21 | 0 | nt | nt | nt
COc1ccc(NC(=O)c2cccc3c(-c4ccc(O)c(OC)c4)coc23)cc1 | 1 | nt | nt | nt
C/C(=C/CCC(C)[C@H]1CC[C@@]2(C)C3=C(CC[C@]12C)[C@@]1(C)CCC(=O)C(C)(C)[C@@H]1CC3)C(=O)O (some centres undefined) | 3 | nt | nt | 74*
O=C1ON=C(c2ccccc2)/C1=C/c1ccc(-c2ccccc2[N+](=O)[O-])o1 | 0 | nt | nt | 104*
O=c1cc(Nc2ccc3c(c2)OCO3)[nH]c(=O)n1-c1ccc(Br)cc1 | -1 | 2 | -2 | 77*
COc1ccc(N(C(=O)Cn2nnc(-c3ccc(Cl)cc3)n2)C(C(=O)NCC2CCCO2)c2ccc(C)cc2)cc1 (centres undefined) | -3 | 5 | 3 | 56
O=C(COC(=O)CCC1CCCC1)Nc1ccc(Cl)cn1 | 0 | 1 | -3 | 73*
O=C1CC(N2CCC(Cc3ccccc3)CC2)C(=O)N1CCc1ccccc1 (centres undefined) | -1 | -1 | -2 | 72*
CN1OC[C@@H]2CN[C@H](c3ccc(-c4cc5ccccc5o4)cc3)C[C@@H]21 | -14 | nt | nt | nt
Cc1cccc(N=C2NN=C(c3c(C)[nH]c4ccccc34)CS2)c1 | -2 | 1 | -1 | 72*
COc1cccc(NC(=O)C2(C)CCN2Cc2ccc(SC)cc2)c1 (centres undefined) | 3 | nt | nt | nt
O=C1CN(C(=O)c2ccc(Br)o2)C(c2ccccc2)c2cc(Cl)ccc2N1 (centres undefined) | -1 | -1 | 0 | 84*
Cc1ccc(-n2ncc3c(=O)n(CC(=O)N4CCN(c5ccccc5)CC4)cnc32)cc1 | 1 | 0 | -2 | 82*
Oc1c(I)cc(Cl)c2cccnc12 | -2 | 0 | -1 | 85*
CCc1ccc(CNC(=O)c2cc3c(C)nc4ccccc4c3o2)cc1 | -2 | 5 | 4 | 80*
Cc1ccc(C(O)c2ncc(-c3cccc4ccccc34)[nH]2)c(C)c1 (centres undefined) | 1 | nt | nt | nt
CCn1c(=O)cc(OCC(=O)N2CCc3ccccc32)c2ccccc21 | -1 | nt | nt | 85*
Cc1ccc(S(=O)(=O)N(CCC(=O)Nc2ccc(OC(F)(F)F)cc2)c2ccccc2)cc1 | 0 | 2 | -2 | 83*
O=C(Nc1cc(C(F)(F)F)ccc1Cl)C1CCN(c2nnc(-n3cccc3)s2)CC1 | -2 | nt | nt | 83*
N#Cc1nc(Cc2cccc3ccccc23)oc1N1CCCCC1 | 1 | -1 | 4 | 76*
Cc1nnc(N2CCCC(C(=O)NCc3ccc(OC(C)C)cc3)C2)c2nn(-c3ccccc3)c(C)c12 (centres undefined) | 5 | 2 | -5 | nt
CN(C)c1ccc(C(=O)Nc2nc3c(s2)CCCC3)cc1 | 0 | -6 | -7 | 92*
